Screening results (PubChem BioAssay)
Rows were chosen to be rich in hits. Some 1.6% of all compounds tested hit in one or more screens of this group.
FLuc inhib CS: counter-screen for luciferase assay inhibitors: firefly luciferase inhibition | P08659 | ATPLite firefly luciferase biochemical luminescence, 10 min | inhibition, % at 10 µM | 1.5% of 200,000 active;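 active = inhibition above about 50% when tested at 10 µM, limit read from the data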
Target sequence (P08659 whole entry, looked up): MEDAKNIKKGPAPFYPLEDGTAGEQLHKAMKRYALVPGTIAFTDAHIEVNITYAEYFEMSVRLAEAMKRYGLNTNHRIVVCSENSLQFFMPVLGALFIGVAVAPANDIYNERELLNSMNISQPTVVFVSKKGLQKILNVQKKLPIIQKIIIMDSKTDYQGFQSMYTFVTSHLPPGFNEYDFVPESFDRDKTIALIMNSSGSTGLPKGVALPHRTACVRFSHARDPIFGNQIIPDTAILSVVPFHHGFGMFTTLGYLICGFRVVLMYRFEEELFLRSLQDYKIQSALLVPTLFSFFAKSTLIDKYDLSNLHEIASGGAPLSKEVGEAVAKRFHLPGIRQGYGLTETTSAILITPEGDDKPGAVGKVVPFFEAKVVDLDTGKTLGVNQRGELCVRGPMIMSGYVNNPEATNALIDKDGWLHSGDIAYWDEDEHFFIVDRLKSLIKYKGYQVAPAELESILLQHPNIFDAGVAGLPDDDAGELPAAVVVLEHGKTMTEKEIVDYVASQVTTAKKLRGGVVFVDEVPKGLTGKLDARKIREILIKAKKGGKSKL
PPC-1+TRAIL kill: kills PPC-1 cancer cells in the presence of TRAIL; PPC-1 cells + TRAIL, ATPLite viability luminescence; cell killing (% activity), % at 4 µM or 5 µM; 0.41% of 220,000 active;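 active = cell killing above 50% in the first pass at 4 µM, then a duplicate retest at 5 µM averaging 50% or more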;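 also: plate controls were cells with TRAIL plus DMSO for no effect and medium-only wells lacking cells for full effect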
FLuc stim CS: firefly luciferase counter-screen for stimulation assays | AID 1027 | 200,000 tested, under 10 active | P08659 | activation factor at 10 µM | ATPlite luciferase biochemical, luminescence, 10 min; 0 = ATP-free wells, 1 = DMSO control;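 active = luciferase activation factor, scaled between plate controls, of at least 2 with compound at 10 µM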
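Material: Luciferase/luciferin reagent mix; Doses: test compounds dosed from 2 mM stocks in 100% DMSO; Schedule: 10 min incubation after luciferase reagent addition, room temperature; Measured by: luminescence from luciferase reaction; Read-out: luminescence gain marking luciferase activators.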
TRAIL sens C8: caspase-8 TRAIL sensitization; inhibition (viability loss, TRAIL sensitization), % at 10 µM; NB7+C8 cells + TRAIL, ATPlite viability luminescence; 1% of 360,000 active; AID 624354;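 active = compounds causing at least 50% loss of cell viability in the single-dose screen, relative to plate controls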
* marks the source's active call; other numbers are inactive results; · = not tested or not shown.

SMILES	FLuc inhib CS	PPC-1+TRAIL kill	FLuc stim CS	TRAIL sens C8
CN(C)c1ccc(-c2nc3ccccn3c2/N=C/c2ccc(Br)cc2)cc1	94*	38	0.1	53*
CCN1CCN(CCNC(=O)c2ccc3c(c2)N(Cc2ccc(F)cc2)C(=O)/C(=C/c2ccccc2)S3)CC1	-5	27	1.1	57*
Cc1ccc(C(=O)O/N=C(\N)c2nonc2N)cc1	84*	-7	0.2	-4
CCOc1ccc(S(=O)(=O)Nc2ccccc2C(=O)N2CCOCC2)cc1	·	·	·	-3
Cn1cc([N+](=O)[O-])c(C(=O)Nc2ccc(C3CCCCC3)cc2)n1	14	46	0.9	61*
Oc1ccc2ccccc2c1N=Nc1ccc(F)cc1	·	5	·	19
O=C(Nc1sc2c(c1C(=O)O)CCCC2)c1cccs1	38	-26	0.6	8
CCc1nc2c(OCCOc3ccc(F)cc3)cccn2c1N(C)C(=O)CC(C)C	·	·	·	-3
O=C(CSc1nnc(NC(=O)c2ccccc2F)s1)Nc1ccccc1F	89*	45	0.1	58*
COc1ccc(Oc2c(Cl)cnn(-c3ccc(C)cc3)c2=O)cc1	-6	16	1.1	61*
O=C(c1ccccc1)c1nnc(-c2ccccc2F)o1	78*	3	0.2	-6
O=C(Nc1ccc2[nH]ncc2c1)c1ccc(F)cc1	·	·	·	38
N/C(=N\OC(=O)c1ccc(F)cc1)c1nonc1N	49	-7	0.5	4
CSc1cccc(NC(=O)/C=C/c2ccccc2)c1	42	25	0.6	26
CSc1ccccc1C(=O)NCc1ccc(S(N)(=O)=O)cc1	-6	16	1.1	-1
CC(C)c1ccc(C(=O)NN2C(=O)C3CCCCC3C2=O)cc1 (centres undefined)	80*	18	0.2	23
COc1ccc(/C=N/Nc2cc(OC)ncn2)cc1	83*	45	0.2	61*
Cc1cc(-c2ccccc2)nc(N/N=C/c2cccnc2)n1	74*	38	0.3	39
COc1ccccc1-c1nnc(-c2ccc(C)cc2)o1	·	·	·	53*
Cc1ccccc1NC(=O)c1nc(S(C)(=O)=O)ncc1Cl	·	·	·	-1
O=C(/C=C/c1ccc2c(c1)OCO2)c1ccc[nH]1	76*	25	0.2	25
Oc1ccc(Br)cc1/C=N/NC(=S)NCCc1ccccc1	·	·	·	15
CCn1cc(S(=O)(=O)Nc2cc(F)ccc2C)cn1	-2	9	1	-4
COC(=O)c1ccc(-c2ccc(/C=N/N3C(=O)C4C5C=CC(C6CC56)C4C3=O)o2)cc1 (centres undefined)	-3	55*	1	11
Cc1cc2oc(=O)cc(Cn3nnc(-c4ccc(Cl)cc4)n3)c2cc1C(C)C	-6	0	1.1	·
SMILES	FLuc inhib CS	PPC-1+TRAIL kill	FLuc stim CS	TRAIL sens C8
Cc1cc(O)c(C(=O)/C=C/c2ccc(Cl)cc2)c(=O)o1	·	·	·	69*
N/C(=N\OC(=O)c1ccc(F)cc1)c1ccc(Br)cc1	36	21	0.6	48
Nc1c2ccccc2nc2ccccc12	·	29	·	64*
COc1cccc(/C=N/Nc2nc(Nc3ccccc3)nc(-n3nc(C)cc3C)n2)c1O	5	0	1	61*
CC(C)NC(=O)C1(C)CCCCN1Cc1ccc(OCc2ccccc2)cc1 (centres undefined)	·	·	·	7
COc1ccc(O)c(/C=C(\C#N)C(=O)Nc2cccnc2)c1	63*	10	0.4	-11
Cn1c(N)c(C(=O)CSc2nnc(C3CC3)n2N)c(=O)n(C)c1=O	·	·	·	1
O=C(COC(=O)c1cccnc1Cl)c1ccccc1	59*	26	0.4	-24
C=CCc1c(C)nc(-c2ccccc2)nc1N/N=C/c1ccncc1	53*	25	0.5	20
COc1cnn(-c2ccc(F)cc2)c(=O)c1Br	0	18	1	1
COc1ccccc1NC(=O)CSc1nncs1	·	·	·	5
Cc1cc(C(=O)CSc2ncccn2)c(C)n1Cc1ccco1	64*	17	0.4	11
COc1ccc(-c2cc(=O)c3cc(C)ccc3[nH]2)cc1	82*	40	0.2	73*
O=C(N/N=C/c1ccc(Br)cc1)c1ccc(F)cc1	39	1	0.6	2
O=Cc1ccc2c(c1)OCCOCCOCCOCCO2	·	·	·	-10
COc1ccc(C(CNC(=O)COc2cccc(C(F)(F)F)c2)N2CCCC2)cc1 (centres undefined)	·	·	·	8
COc1ccc(C(=O)N/N=C(/C)c2cccc(NC(=O)c3ccccc3F)c2)cc1	·	·	·	59*
O=C(Nc1ccccc1F)c1nc[nH]c1C(=O)NCc1ccccc1	·	·	·	9
COc1ccc(/C=C2/CCC(CN3CCOCC3)C2=O)cc1 (centres undefined)	·	·	·	80*
CCCn1c(C)cc(C(=O)CN2C(=O)c3ccccc3S2(=O)=O)c1C	·	·	·	58*
O=C(c1ccccc1)c1cnc(-c2ccccc2)s1	55*	13	0.5	11
O=C(O)c1ccc(/C=N/NC(=O)c2ccc3c(c2)OCCO3)cc1	·	·	·	14
COc1ccccc1C(=O)O/N=C(\N)c1ccccc1Cl	-1	12	1	8
CC(C)c1ccc(/C=N/N2CCCCC2)cc1	66*	9	0.3	3
CC(Oc1cccc(Cl)c1)C(=O)N(C)CC(=O)Nc1ccc(N2CCOCC2)cc1 (centres undefined)	·	·	·	15
SMILES	FLuc inhib CS	PPC-1+TRAIL kill	FLuc stim CS	TRAIL sens C8
Cc1nn2cc(-c3ncc(C(F)(F)F)cc3Cl)cnc2c1Br	26	37	0.7	12
COc1ccc(C(=O)c2c(C(F)(F)F)oc3c2C(=O)c2ccccc2C3=O)cc1	1	21	1	98*
O=C(O)c1ccccc1C(=O)NC1CCN(c2nccc(C(F)(F)F)n2)CC1	·	·	·	-13
CN(C)c1ccc(C=NN2CCCCCC2)cc1	·	·	·	15
CN1CCN(C(=O)c2ccccc2NC(=O)c2ccccc2)CC1	·	·	·	-18
Cn1cc([N+](=O)[O-])c(C(=O)Nc2ccc(C(=O)N3CCCCC3)cc2)n1	-3	-1	1	14
COc1c(Cl)cnn(-c2ccc(C)cc2)c1=O	1	19	1	8
COc1ccc(NC(=S)N2CCNC(=O)C2CC(=O)Nc2cccc(Cl)c2C)cc1 (centres undefined)	-4	13	1	-9
O=c1cc(-c2ccccc2)oc2ccc(Br)cc12	·	·	·	37
CCN(C[C@H]1N[C@@](Cc2ccccc2)(C(=O)OC)[C@H]2C(=O)N(C)C(=O)[C@@H]12)C(=O)NC(C)C	·	·	·	-8
Cc1c(Cl)cccc1Nc1nc(N)nc(CSCCO)n1	-1	-22	1	-13
O=C(CN1C(=O)NC2(CCCc3ccccc32)C1=O)NCc1ccc(Cl)cc1Cl (centres undefined)	·	·	·	4
Cc1ccc(-c2cc(=O)c3ccccc3[nH]2)cc1	28	22	0.7	35
Cc1ccc(C(=O)N/N=C\c2ccccc2[N+](=O)[O-])cn1	78*	·	0.2	52*
Cc1ccc(-c2cc(-c3ccccc3)nc(N/N=C/c3cccnc3)n2)cc1	·	·	·	17
Cc1cccc(NC(=O)/C(C#N)=C/c2ccc(Cl)cc2)n1	·	·	·	-12
CN1/C(=C/c2cccc[n+]2CCO)Sc2ccccc21	·	·	·	4
